Data taken from ChEMBL document CHEMBL1152322, “Evaluating indole-related derivatives as precursors in the directed biosynthesis of diazepinomicin analogues” (2009).
≈ marks a conversion by molar mass, not a printed value.

Experiments:
Type in all cases: functional
Enterococcus faecium [1] = experiment: Antimicrobial activity against Enterococcus faecium 436 ID3151 after 18 hrs by broth dilution method; settings: Enterococcus faecium, 436, 18 h
Outline: (§1)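 MIC by broth dilution per NCCLS recommendations in Mueller-Hinton II medium. Inoculum 5 × 10^5 cfu/mL, antibiotic concentrations 128-0.0625 µg/mL. Microtiter plates incubated 18 h at 35 °C in ambient air. MIC read at end of incubation.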

Candida albicans = experiment: Antimicrobial activity against Candida albicans 54 CA300 after 18 hrs by broth dilution method; settings: Candida albicans, 54, 18 h; outline: as §1
Staphylococcus aureus [2] = experiment: Antimicrobial activity against Staphylococcus aureus 375 ATCC 3538p after 18 hrs by broth dilution method; settings: Staphylococcus aureus, 375, 18 h; outline: as §1
Escherichia coli [3] = experiment: Antimicrobial activity against Escherichia coli 389 GC4560 expressing imp after 18 hrs by broth dilution method; settings: Escherichia coli, 389, 18 h; outline: as §1
Enterococcus faecium [4] = experiment: Antimicrobial activity against vancomycin-resistant Enterococcus faecium 379 NC12204 after 18 hrs by broth dilution method; settings: Enterococcus faecium, 379, 18 h
Outline: (§2)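 MIC by broth dilution following NCCLS recommendations, Mueller-Hinton II medium; inoculum 5 × 10^5 cfu/mL; antibiotic range 128-0.0625 µg/mL; microtiter plates incubated 18 h at 35 °C in ambient air; MIC read after incubation.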

Escherichia coli [5] = experiment: Antimicrobial activity against Escherichia coli 442 GC4559 after 18 hrs by broth dilution method; settings: Escherichia coli, 442, 18 h; outline: as §1
Staphylococcus aureus [6] = experiment: Antimicrobial activity against methicillin-resistant Staphylococcus aureus 310 SSC8224 after 18 hrs by broth dilution method; settings: Staphylococcus aureus, 310, 18 h; outline: as §2

Row | SMILES | MIC (Enterococcus faecium [1]) [µg/mL] | MIC (Candida albicans) [µg/mL] | MIC (Staphylococcus aureus [2]) [µg/mL] | MIC (Escherichia coli [3]) [µg/mL] | MIC (Enterococcus faecium [4]) [µg/mL] | MIC (Escherichia coli [5]) [µg/mL] | MIC (Staphylococcus aureus [6]) [µg/mL]
1 | CC(C)=CCC/C(C)=C/CC/C(C)=C/CN1C(=O)c2cc(F)cc(O)c2Nc2c(O)cc(O)cc21 | 32 (≈ 66.6 µM) | > 128 | 16 (≈ 33.3 µM) | > 128 | 16 (≈ 33.3 µM) | > 128 | 8 (≈ 16.6 µM)
2 | CC(C)=CCC/C(C)=C/CC/C(C)=C/CN1C(=O)c2ccc(F)c(O)c2Nc2c(O)cc(O)cc21 | 32 (≈ 66.6 µM) | > 128 | 32 (≈ 66.6 µM) | > 128 | 32 (≈ 66.6 µM) | > 128 | 16 (≈ 33.3 µM)
3 | CC(C)=CCC/C(C)=C/CC/C(C)=C/CN1C(=O)c2cccc(O)c2Nc2c(O)cc(O)cc21 [DIAZEPINOMICIN] | 64 (≈ 138 µM) | > 128 | 16 (≈ 34.6 µM) | > 128 | 32 (≈ 69.2 µM) | > 128 | 8 (≈ 17.3 µM)
